Results gathered from unrelated publications.
Protocols differ between the studies behind these lines.
CDK13 with cyclin K: Cyclin-dependent kinase 13, with cyclin K (CDK13, Homo sapiens, UniProt Q14004)
CDK13: Cyclin-dependent kinase 13 (CDK13, Homo sapiens, UniProt Q14004)

Structure (SMILES) | target | effect on | action | technique | concentration | quantity | value
COc1cc(Cl)c(C(=O)N[C@@H](CN[C@H]2CC[C@@H](N)CC2)Cc2ccc(C#N)cc2)cc1-c1ccc(CN[C@H](C)c2ccc(C)cc2)o1 | CDK13 with cyclin K | enzyme activity | inhibitor | – | 1 µM | remaining activity | 107%
CN(C)c1nccc(-c2cnc3ncccn23)n1 | CDK13 | binding | – | – | 1 µM | remaining binding | 58%
CN([C@@H]1CCc2c(CC(=O)O)c3cc(S(C)(=O)=O)ccc3n2C1)S(=O)(=O)c1ccc(F)cc1 | CDK13 | cell-free assay | – | competition with immobilised ligand | 1 µM | remaining binding | 86%
Cc1ccc(C(=O)NCc2ccsc2)cc1C#Cc1cn(C(C)C)c2ncnc(N)c12 | CDK13 with cyclin K | enzyme activity | inhibitor | – | 1 µM | activity vs control | 85%
CN1CC(Oc2cnc(C#N)cc2-c2ccn3nc(NC(=O)C4CC4)cc3c2)C1 | CDK13 with cyclin K | enzyme activity | inhibitor | – | 1 µM | inhibition | 1%
Cc1ccc(C(=O)Nc2ccc(CN3CCN(C)CC3)c(C(F)(F)F)c2)cc1C#Cc1cnc2cccnn12 | CDK13 | enzyme activity | inhibitor | – | 23.5 nM | remaining activity | 6.4%
C[C@H](NC(=O)c1cnc2n1[C@](C)(Cc1ccc(C#N)cc1)C(=O)N2c1cc(Cl)c(F)c(Cl)c1)C(=O)NC1(c2ccccn2)CC1 | CDK13 | cell-free assay | – | competition with immobilised ligand | 1 µM | remaining binding | 100%
Nc1ncnc2occ(-c3ccc(NC(=O)Nc4cc(C(F)(F)F)ccc4F)cc3)c12 | CDK13 | cell-free assay | inhibitor | – | 20 µM | remaining signal | 0.1%
